Laboratory results taken from ChEMBL document CHEMBL3576840, “Helical Antimicrobial Sulfono-γ-AApeptides” (J Med Chem, 2015).
≈ marks a conversion by molar mass, not a printed value. Residues, ends and D or L forms follow the SMILES beside them.

What was measured:
[1] = system: Staphylococcus aureus; test: Antimicrobial activity against methicillin-resistant Staphylococcus aureus ATCC 33592 after 16 hrs; format: functional; conditions: ATCC 33592, 16 h
[2] = system: Staphylococcus epidermidis; test: Antimicrobial activity against methicillin-resistant Staphylococcus epidermidis RP62A after 16 hrs; format: functional
[3] = system: Enterococcus faecalis; test: Antimicrobial activity against Enterococcus faecalis ATCC 700802 after 16 hrs; format: functional; conditions: ATCC 700802, 16 h
Outline: (§1)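 Broth microdilution: overnight cultures were reinoculated at 1:100, grown to mid-log phase, and diluted to 1 × 10^6 CFU/mL. Cells were mixed 1:1 with serial dilutions […] and incubated 16 h at 37 °C, then read at 600 nm. MIC is the lowest concentration with no growth. Repeated multiple times, in duplicate.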

[4] = system: Pseudomonas aeruginosa; test: Antimicrobial activity against Pseudomonas aeruginosa ATCC 27853 after 16 hrs; format: functional; conditions: ATCC 27853, 16 h; outline: as §1
[5] = system: Escherichia; test: Antimicrobial activity against Escherichia ATCC 25922 after 16 hrs; format: functional; conditions: ATCC 25922, 16 h; outline: as §1
[6] = Induction of hemolysis in human RBCs incubated for 1 hr; format: cell-based, Erythrocyte; conditions: red blood cells
Outline: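 Fresh K2EDTA human RBCs were washed in PBS until the supernatant was clear and diluted to a 5% v/v suspension. This was mixed with equal volumes of compound dilutions for 1 h at 37 °C, centrifuged, and supernatant absorbance read at 360 nm. Hemolysis was normalized between PBS (0%) and 2% Triton X-100 (100%) controls. At least three repeats, in duplicate.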

[7] = Stability in presence of 0.1 mg/ml pronase in 100 mM pH 7.8 ammonium bicarbonate buffer at 37 degC assessed as compound degradation after 18 hrs by HPLC method; format: physicochemical; conditions: pH 7.8, 18 h
Outline: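 Compound or control peptide AcVQIVYK (1 mg/mL) was incubated 18 h at 37 °C with Pronase in ammonium bicarbonate. Mixtures were dried by speed-vac at 60 °C, redissolved in water and run on analytical RP-HPLC: 5–100% acetonitrile/0.1% TFA gradient over 40 min at 1 mL/min.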

[8] = system: N2a; test: Cytotoxicity against mouse N2a cells assessed as cell viability after 36 hrs by MTT assay

| Structure (SMILES) | MIC [1] [µg/mL] | MIC [2] [µg/mL] | MIC [3] [µg/mL] | MIC [4] [µg/mL] | MIC [5] [µg/mL] | HC50 at 1 h [6] [µg/mL] | Stability [7] | EC50 [8] [µg/mL] |
| --- | --- | --- | --- | --- | --- | --- | --- | --- |
| CC[C@H](C)[C@H](NC(=O)CN)C(=O)NCC(=O)N[C@@H](CCCCN)C(=O)N[C@@H](Cc1ccccc1)C(=O)N[C@@H](CC(C)C)C(=O)N[C@@H](CCCCN)C(=O)N[C@@H](CCCCN)C(=O)N[C@@H](C)C(=O)N[C@@H](CCCCN)C(=O)N[C@@H](CCCCN)C(=O)N[C@@H](Cc1ccccc1)C(=O)NCC(=O)N[C@@H](CCCCN)C(=O)N[C@@H](C)C(=O)N[C@@H](Cc1ccccc1)C(=O)N[C@H](C(=O)N[C@@H](CCCCN)C(=O)N[C@H](C(=O)N[C@@H](CC(C)C)C(=O)N[C@@H](CCCCN)C(=O)N[C@@H](CCCCN)C(N)=O)[C@@H](C)CC)C(C)C [PEXIGANAN] (H-GIGKFLKKAKKFGKAFVKILKK-NH2) | 16 (≈ 6.46 µM) | 8 (≈ 3.23 µM) | 32 (≈ 12.9 µM) | 16 (≈ 6.46 µM) | 8 (≈ 3.23 µM) |  |  |  |
| NCCCC[C@@H](CN(CC(N)=O)S(=O)(=O)CCN)NC(=O)CN(C[C@H](Cc1ccccc1)NC(=O)CN(C[C@H](Cc1ccccc1)NC(=O)CN(C[C@H](Cc1ccccc1)NC(=O)CN(C[C@H](CCCCN)NC(=O)CN(C[C@@H](N)Cc1ccccc1)S(=O)(=O)Cc1ccccc1)S(=O)(=O)CCN)S(=O)(=O)Cc1ccccc1)S(=O)(=O)CCN)S(=O)(=O)Cc1ccccc1 | 6 (≈ 3.15 µM) | 3 (≈ 1.58 µM) | > 50 | 25 (≈ 13.1 µM) | 12 (≈ 6.3 µM) | > 250 |  |  |
| NCCCC[C@@H](CN(CC(N)=O)S(=O)(=O)CCN)NC(=O)CN(C[C@H](Cc1ccccc1)NC(=O)CN(C[C@H](Cc1ccccc1)NC(=O)CN(C[C@@H](N)Cc1ccccc1)S(=O)(=O)Cc1ccccc1)S(=O)(=O)CCN)S(=O)(=O)Cc1ccccc1 | > 50 | 20 (≈ 15.6 µM) | > 50 | > 50 | 25 (≈ 19.5 µM) | > 250 |  |  |
| CC[C@H](C)[C@H](NC(=O)[C@H](CCC(N)=O)NC(=O)[C@@H](NC(C)=O)C(C)C)C(=O)N[C@H](C(=O)N[C@@H](Cc1ccc(O)cc1)C(=O)N[C@@H](CCCCN)C(=O)O)C(C)C (Ac-VQIVYK-OH) |  |  |  |  |  |  | Unstable |  |
| CC(=O)N[C@@H](Cc1ccccc1)CN(CC(=O)N[C@@H](Cc1ccccc1)CN(CC(=O)N[C@@H](Cc1ccccc1)CN(CC(=O)N[C@@H](Cc1ccccc1)CN(CC(=O)N[C@@H](Cc1ccccc1)CN(CC(=O)N[C@@H](Cc1ccccc1)CN(CC(=O)N[C@@H](Cc1ccccc1)CN(CC(=O)N[C@@H](Cc1ccccc1)CN(CC(N)=O)S(=O)(=O)CCN)S(=O)(=O)CCN)S(=O)(=O)CCN)S(=O)(=O)CCN)S(=O)(=O)CCN)S(=O)(=O)CCN)S(=O)(=O)CCN)S(=O)(=O)CCN | 25 (≈ 10.3 µM) | 6 (≈ 2.46 µM) | 50 (≈ 20.5 µM) | > 50 | > 50 | > 250 |  |  |
| CC(=O)N[C@@H](CCCCN)CN(CC(=O)N[C@@H](Cc1ccccc1)CN(CC(=O)N[C@@H](CCCCN)CN(CC(=O)N[C@@H](Cc1ccccc1)CN(CC(=O)N[C@@H](CCCCN)CN(CC(=O)N[C@@H](Cc1ccccc1)CN(CC(=O)N[C@@H](CCCCN)CN(CC(=O)N[C@@H](Cc1ccccc1)CN(CC(N)=O)S(=O)(=O)Cc1ccccc1)S(=O)(=O)CCN)S(=O)(=O)Cc1ccccc1)S(=O)(=O)CCN)S(=O)(=O)Cc1ccccc1)S(=O)(=O)CCN)S(=O)(=O)Cc1ccccc1)S(=O)(=O)CCN | 12 (≈ 4.71 µM) | 4 (≈ 1.57 µM) | 6 (≈ 2.35 µM) | > 50 | 6 (≈ 2.35 µM) | 150 |  |  |
| CC(=O)N[C@@H](CCCCN)CN(CC(=O)N[C@@H](CCCCN)CN(CC(=O)N[C@@H](CCCCN)CN(CC(=O)N[C@@H](CCCCN)CN(CC(=O)N[C@@H](CCCCN)CN(CC(=O)N[C@@H](CCCCN)CN(CC(=O)N[C@@H](CCCCN)CN(CC(=O)N[C@@H](CCCCN)CN(CC(N)=O)S(=O)(=O)Cc1ccccc1)S(=O)(=O)Cc1ccccc1)S(=O)(=O)Cc1ccccc1)S(=O)(=O)Cc1ccccc1)S(=O)(=O)Cc1ccccc1)S(=O)(=O)Cc1ccccc1)S(=O)(=O)Cc1ccccc1)S(=O)(=O)Cc1ccccc1 | > 50 | > 50 | > 50 | > 50 | > 50 |  |  |  |
| NCCCC[C@@H](CN(CC(N)=O)S(=O)(=O)CCN)NC(=O)CN(C[C@@H](N)Cc1ccccc1)S(=O)(=O)Cc1ccccc1 | > 50 | > 50 | > 50 | > 50 | > 50 |  |  |  |
| NCCCC[C@H](N)CN(CC(=O)N[C@@H](Cc1ccccc1)CN(CC(=O)N[C@@H](Cc1ccccc1)CN(CC(=O)N[C@@H](Cc1ccccc1)CN(CC(=O)N[C@@H](CCCCN)CN(CC(N)=O)S(=O)(=O)CCN)S(=O)(=O)Cc1ccccc1)S(=O)(=O)CCN)S(=O)(=O)Cc1ccccc1)S(=O)(=O)CCN | > 50 | 20 (≈ 12.8 µM) | > 50 | > 50 | 25 (≈ 16 µM) | > 250 |  |  |
| CC(=O)N[C@@H](CCCCN)CN(CC(=O)N[C@@H](Cc1ccccc1)CN(CC(=O)N[C@@H](CCCCN)CN(CC(=O)N[C@@H](Cc1ccccc1)CN(CC(=O)N[C@@H](CCCCN)CN(CC(=O)N[C@@H](Cc1ccccc1)CN(CC(=O)N[C@@H](CCCCN)CN(CC(=O)N[C@@H](Cc1ccccc1)CN(CC(N)=O)S(=O)(=O)Cc1ccccc1)S(=O)(=O)CCN)S(=O)(=O)Cc1ccccc1)S(=O)(=O)Cc1ccccc1)S(=O)(=O)Cc1ccccc1)S(=O)(=O)CCN)S(=O)(=O)Cc1ccccc1)S(=O)(=O)Cc1ccccc1 | 5 (≈ 1.89 µM) | 2 (≈ 0.756 µM) | 10 (≈ 3.78 µM) | 20 (≈ 7.56 µM) | 3 (≈ 1.13 µM) | 80 |  |  |
| CC(C)C[C@H](N)CN(CC(=O)N[C@@H](CC(C)C)CN(CC(=O)N[C@@H](CC(C)C)CN(CC(=O)N[C@@H](CCCCN)CN(CC(=O)N[C@@H](CC(C)C)CN(CC(=O)N[C@@H](CC(C)C)CN(CC(=O)N[C@@H](CC(C)C)CN(CC(=O)N[C@@H](CCCCN)CN(CC(N)=O)S(=O)(=O)CCN)S(=O)(=O)CC(C)C)S(=O)(=O)CCN)S(=O)(=O)CC(C)C)S(=O)(=O)CCN)S(=O)(=O)CC(C)C)S(=O)(=O)CCN)S(=O)(=O)CC(C)C | > 50 | 12 (≈ 5.44 µM) | > 50 | 50 (≈ 22.7 µM) | 12 (≈ 5.44 µM) | > 250 |  |  |
| NCCCC[C@@H](CN(CC(N)=O)S(=O)(=O)CCN)NC(=O)CN(C[C@H](Cc1ccccc1)NC(=O)CN(C[C@H](Cc1ccccc1)NC(=O)CN(C[C@H](Cc1ccccc1)NC(=O)CN(C[C@H](CCCCN)NC(=O)CN(C[C@H](Cc1ccccc1)NC(=O)CN(C[C@@H](N)Cc1ccccc1)S(=O)(=O)CCN)S(=O)(=O)Cc1ccccc1)S(=O)(=O)CCN)S(=O)(=O)Cc1ccccc1)S(=O)(=O)CCN)S(=O)(=O)Cc1ccccc1 | 3 (≈ 1.36 µM) | 3 (≈ 1.36 µM) | > 50 | 12 (≈ 5.45 µM) | 12 (≈ 5.45 µM) | > 250 |  |  |
| NCCCC[C@H](N)CN(CC(=O)N[C@@H](Cc1ccccc1)CN(CC(=O)N[C@@H](CCCCN)CN(CC(=O)N[C@@H](Cc1ccccc1)CN(CC(=O)N[C@@H](CCCCN)CN(CC(=O)N[C@@H](Cc1ccccc1)CN(CC(=O)N[C@@H](CCCCN)CN(CC(=O)N[C@@H](Cc1ccccc1)CN(CC(N)=O)S(=O)(=O)Cc1ccccc1)S(=O)(=O)CCN)S(=O)(=O)Cc1ccccc1)S(=O)(=O)Cc1ccccc1)S(=O)(=O)Cc1ccccc1)S(=O)(=O)CCN)S(=O)(=O)Cc1ccccc1)S(=O)(=O)Cc1ccccc1 | 3 (≈ 1.15 µM) | 2 (≈ 0.769 µM) | 10 (≈ 3.84 µM) | 15 (≈ 5.76 µM) | 3 (≈ 1.15 µM) | 120 |  |  |
| CC(=O)N[C@@H](CC(C)C)CN(CC(=O)N[C@@H](CC(C)C)CN(CC(=O)N[C@@H](CC(C)C)CN(CC(=O)N[C@@H](CCCCN)CN(CC(=O)N[C@@H](CC(C)C)CN(CC(=O)N[C@@H](CC(C)C)CN(CC(=O)N[C@@H](CC(C)C)CN(CC(=O)N[C@@H](CCCCN)CN(CC(N)=O)S(=O)(=O)CCN)S(=O)(=O)CC(C)C)S(=O)(=O)CCN)S(=O)(=O)CC(C)C)S(=O)(=O)CCN)S(=O)(=O)CC(C)C)S(=O)(=O)CCN)S(=O)(=O)CC(C)C | > 50 | 12 (≈ 5.34 µM) | > 50 | 50 (≈ 22.2 µM) | 25 (≈ 11.1 µM) | > 250 |  |  |
| CC(=O)N[C@@H](CC(C)C)CN(CC(=O)N[C@@H](CC(C)C)CN(CC(=O)N[C@@H](CC(C)C)CN(CC(=O)N[C@@H](CC(C)C)CN(CC(=O)N[C@@H](CC(C)C)CN(CC(=O)N[C@@H](CC(C)C)CN(CC(=O)N[C@@H](CC(C)C)CN(CC(=O)N[C@@H](CC(C)C)CN(CC(N)=O)S(=O)(=O)CCN)S(=O)(=O)CCN)S(=O)(=O)CCN)S(=O)(=O)CCN)S(=O)(=O)CCN)S(=O)(=O)CCN)S(=O)(=O)CCN)S(=O)(=O)CCN | > 50 | > 50 | > 50 | > 50 | > 50 |  |  |  |
| CC(=O)N[C@@H](Cc1ccccc1)CN(CC(=O)N[C@@H](Cc1ccccc1)CN(CC(=O)N[C@@H](Cc1ccccc1)CN(CC(=O)N[C@@H](CCCCN)CN(CC(=O)N[C@@H](Cc1ccccc1)CN(CC(=O)N[C@@H](Cc1ccccc1)CN(CC(=O)N[C@@H](Cc1ccccc1)CN(CC(=O)N[C@@H](CCCCN)CN(CC(N)=O)S(=O)(=O)CCN)S(=O)(=O)Cc1ccccc1)S(=O)(=O)CCN)S(=O)(=O)Cc1ccccc1)S(=O)(=O)CCN)S(=O)(=O)Cc1ccccc1)S(=O)(=O)CCN)S(=O)(=O)Cc1ccccc1 | 4 (≈ 1.55 µM) | 2 (≈ 0.773 µM) | 2 (≈ 0.773 µM) | 6 (≈ 2.32 µM) | 4 (≈ 1.55 µM) | 75 |  | 80 (≈ 30.9 µM) |
